Data reported in ChEMBL document CHEMBL4152188, “Design, synthesis and biological evaluation of C(4) substituted monobactams as antibacterial agents against multidrug-resistant Gram-negative bacteria” (Eur J Med Chem, 2018).

Tests used:
Type in all cases: functional
Pseudomonas aeruginosa [1] = assay: Antibacterial activity against IMP-4 producing Pseudomonas aeruginosa isolate 209471 after 18 hrs in presence of BPL by CLSI broth microdilution method; settings: isolate 209471, 18 h
Method in brief: (§1)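 CLSI broth microdilution against clinical isolates (ESBL E. coli, KPC-2 MDR K. pneumoniae, IMP-4 MDR P. aeruginosa; five per species). Iron limitation: Mueller-Hinton broth supplemented with 16 mg/liter 2,2'-bipyridyl to complex iron and induce iron uptake systems. Read-out: MIC.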

Klebsiella pneumoniae [2] = assay: Selectivity index, ratio of MIC for against KPC-2 producing Klebsiella pneumoniae isolate 209735 to MIC for against KPC-2 producing Klebsiella pneumoniae isolate 209735 in presence of BPL
Klebsiella pneumoniae [3] = assay: Antibacterial activity against KPC-2 producing Klebsiella pneumoniae isolate 209735 after 18 hrs by CLSI broth microdilution method; settings: isolate 209735, 18 h
Escherichia coli [4] = assay: Antibacterial activity against extended-spectrum beta-lactamase producing Escherichia coli isolate 212648 after 18 hrs by CLSI broth microdilution method; settings: isolate 212648, 18 h
Escherichia coli [5] = assay: Antibacterial activity against extended-spectrum beta-lactamase producing Escherichia coli isolate 208687 after 18 hrs in presence of BPL by CLSI broth microdilution method; settings: isolate 208687, 18 h; method in brief: as §1
Escherichia coli [6] = assay: Antibacterial activity against Escherichia coli isolate 210737 after 18 hrs in presence of BPL by CLSI broth microdilution method; settings: isolate 210737, 18 h; method in brief: as §1
Klebsiella pneumoniae [7] = assay: Antibacterial activity against KPC-2 producing Klebsiella pneumoniae isolate 212229 after 18 hrs in presence of BPL by CLSI broth microdilution method; settings: isolate 212229, 18 h; method in brief: as §1
Pseudomonas aeruginosa [8] = assay: Antibacterial activity against IMP-4 producing Pseudomonas aeruginosa isolate 208247 after 18 hrs in presence of BPL by CLSI broth microdilution method; settings: isolate 208247, 18 h; method in brief: as §1
Klebsiella pneumoniae [9] = assay: Antibacterial activity against KPC-2 producing Klebsiella pneumoniae isolate 209735 after 18 hrs in presence of BPL by CLSI broth microdilution method; settings: isolate 209735, 18 h; method in brief: as §1
Klebsiella pneumoniae [10] = assay: Selectivity index, ratio of MIC for against KPC-2 producing Klebsiella pneumoniae isolate 212229 to MIC for against KPC-2 producing Klebsiella pneumoniae isolate 212229 in presence of BPL
Pseudomonas aeruginosa [11] = assay: Selectivity index, ratio of MIC for against IMP-4 producing Pseudomonas aeruginosa isolate 208247 to MIC for against IMP-4 producing Pseudomonas aeruginosa isolate 208247 in presence of BPL
Pseudomonas aeruginosa [12] = assay: Antibacterial activity against IMP-4 producing Pseudomonas aeruginosa isolate 212886 after 18 hrs in presence of BPL by CLSI broth microdilution method; settings: isolate 212886, 18 h; method in brief: as §1
Escherichia coli [13] = assay: Antibacterial activity against extended-spectrum beta-lactamase producing Escherichia coli isolate 209285 after 18 hrs by CLSI broth microdilution method; settings: isolate 209285, 18 h
Pseudomonas aeruginosa [14] = assay: Antibacterial activity against IMP-4 producing Pseudomonas aeruginosa isolate 212886 after 18 hrs by CLSI broth microdilution method; settings: isolate 212886, 18 h
Klebsiella pneumoniae [15] = assay: Antibacterial activity against KPC-2 producing Klebsiella pneumoniae isolate 209632 after 18 hrs by CLSI broth microdilution method; settings: isolate 209632, 18 h
Klebsiella pneumoniae [16] = assay: Selectivity index, ratio of MIC for against KPC-2 producing Klebsiella pneumoniae isolate 212423 to MIC for against KPC-2 producing Klebsiella pneumoniae isolate 212423 in presence of BPL
Pseudomonas aeruginosa [17] = assay: Antibacterial activity against IMP-4 producing Pseudomonas aeruginosa isolate 209471 after 18 hrs by CLSI broth microdilution method; settings: isolate 209471, 18 h
Klebsiella pneumoniae [18] = assay: Selectivity index, ratio of MIC for against KPC-2 producing Klebsiella pneumoniae isolate 209632 to MIC for against KPC-2 producing Klebsiella pneumoniae isolate 209632 in presence of BPL
Pseudomonas aeruginosa [19] = assay: Selectivity index, ratio of MIC for against IMP-4 producing Pseudomonas aeruginosa isolate 212886 to MIC for against IMP-4 producing Pseudomonas aeruginosa isolate 212886 in presence of BPL
Pseudomonas aeruginosa [20] = assay: Selectivity index, ratio of MIC for against IMP-4 producing Pseudomonas aeruginosa isolate 209321 to MIC for against IMP-4 producing Pseudomonas aeruginosa isolate 209321 in presence of BPL
Pseudomonas aeruginosa [21] = assay: Antibacterial activity against IMP-4 producing Pseudomonas aeruginosa isolate 209321 after 18 hrs by CLSI broth microdilution method; settings: isolate 209321, 18 h
Escherichia coli [22] = assay: Selectivity index, ratio of MIC for against Escherichia coli isolate 210737 to MIC for Escherichia coli isolate 210737 in presence of BPL
Escherichia coli [23] = assay: Antibacterial activity against extended-spectrum beta-lactamase producing Escherichia coli isolate 209285 after 18 hrs in presence of BPL by CLSI broth microdilution method; settings: isolate 209285, 18 h; method in brief: as §1
Escherichia coli [24] = assay: Antibacterial activity against extended-spectrum beta-lactamase producing Escherichia coli isolate 106342 after 18 hrs in presence of BPL by CLSI broth microdilution method; settings: isolate 106342, 18 h; method in brief: as §1
Escherichia coli [25] = assay: Selectivity index, ratio of MIC for against extended-spectrum beta-lactamase producing Escherichia coli isolate 209285 to MIC for extended-spectrum beta-lactamase producing Escherichia coli isolate 209285 in presence of BPL
Klebsiella pneumoniae [26] = assay: Antibacterial activity against KPC-2 producing Klebsiella pneumoniae isolate 212229 after 18 hrs by CLSI broth microdilution method; settings: isolate 212229, 18 h
Klebsiella pneumoniae [27] = assay: Antibacterial activity against KPC-2 producing Klebsiella pneumoniae isolate 212232 after 18 hrs in presence of BPL by CLSI broth microdilution method; settings: isolate 212232, 18 h; method in brief: as §1
Escherichia coli [28] = assay: Antibacterial activity against Escherichia coli isolate 210737 after 18 hrs by CLSI broth microdilution method; settings: isolate 210737, 18 h
Escherichia coli [29] = assay: Selectivity index, ratio of MIC for against extended-spectrum beta-lactamase producing Escherichia coli isolate 212648 to MIC for extended-spectrum beta-lactamase producing Escherichia coli isolate 212648 in presence of BPL
Klebsiella pneumoniae [30] = assay: Selectivity index, ratio of MIC for against KPC-2 producing Klebsiella pneumoniae isolate 212232 to MIC for against KPC-2 producing Klebsiella pneumoniae isolate 212232 in presence of BPL
Pseudomonas aeruginosa [31] = assay: Antibacterial activity against IMP-4 producing Pseudomonas aeruginosa isolate 207272 after 18 hrs in presence of BPL by CLSI broth microdilution method; settings: isolate 207272, 18 h; method in brief: as §1
Escherichia coli [32] = assay: Selectivity index, ratio of MIC for against extended-spectrum beta-lactamase producing Escherichia coli isolate 208687 to MIC for extended-spectrum beta-lactamase producing Escherichia coli isolate 208687 in presence of BPL
Klebsiella pneumoniae [33] = assay: Antibacterial activity against KPC-2 producing Klebsiella pneumoniae isolate 209632 after 18 hrs in presence of BPL by CLSI broth microdilution method; settings: isolate 209632, 18 h; method in brief: as §1
Klebsiella pneumoniae [34] = assay: Antibacterial activity against KPC-2 producing Klebsiella pneumoniae isolate 212423 after 18 hrs in presence of BPL by CLSI broth microdilution method; settings: isolate 212423, 18 h; method in brief: as §1
Escherichia coli [35] = assay: Selectivity index, ratio of MIC for against extended-spectrum beta-lactamase producing Escherichia coli isolate 106342 to MIC for extended-spectrum beta-lactamase producing Escherichia coli isolate 106342 in presence of BPL
Escherichia coli [36] = assay: Antibacterial activity against extended-spectrum beta-lactamase producing Escherichia coli isolate 208687 after 18 hrs by CLSI broth microdilution method; settings: isolate 208687, 18 h
Pseudomonas aeruginosa [37] = assay: Antibacterial activity against IMP-4 producing Pseudomonas aeruginosa isolate 208247 after 18 hrs by CLSI broth microdilution method; settings: isolate 208247, 18 h
Pseudomonas aeruginosa [38] = assay: Selectivity index, ratio of MIC for against IMP-4 producing Pseudomonas aeruginosa isolate 207272 to MIC for against IMP-4 producing Pseudomonas aeruginosa isolate 207272 in presence of BPL
Klebsiella pneumoniae [39] = assay: Antibacterial activity against KPC-2 producing Klebsiella pneumoniae isolate 212423 after 18 hrs by CLSI broth microdilution method; settings: isolate 212423, 18 h
Klebsiella pneumoniae [40] = assay: Antibacterial activity against KPC-2 producing Klebsiella pneumoniae isolate 212232 after 18 hrs by CLSI broth microdilution method; settings: isolate 212232, 18 h
Pseudomonas aeruginosa [41] = assay: Antibacterial activity against IMP-4 producing Pseudomonas aeruginosa isolate 207272 after 18 hrs by CLSI broth microdilution method; settings: isolate 207272, 18 h
Pseudomonas aeruginosa [42] = assay: Antibacterial activity against IMP-4 producing Pseudomonas aeruginosa isolate 209321 after 18 hrs in presence of BPL by CLSI broth microdilution method; settings: isolate 209321, 18 h; method in brief: as §1
Escherichia coli [43] = assay: Antibacterial activity against extended-spectrum beta-lactamase producing Escherichia coli isolate 106342 after 18 hrs by CLSI broth microdilution method; settings: isolate 106342, 18 h
Pseudomonas aeruginosa [44] = assay: Selectivity index, ratio of MIC for against IMP-4 producing Pseudomonas aeruginosa isolate 209471 to MIC for against IMP-4 producing Pseudomonas aeruginosa isolate 209471 in presence of BPL
Escherichia coli [45] = assay: Antibacterial activity against extended-spectrum beta-lactamase producing Escherichia coli isolate 212648 after 18 hrs in presence of BPL by CLSI broth microdilution method; settings: isolate 212648, 18 h; method in brief: as §1

CC(C)C(O/N=C(\C(=O)N[C@@H]1C(=O)N(S(=O)(=O)O)[C@@H]1CO)c1csc(N)n1)c1cc(=O)c(O)cn1O (stereo not given in full)
4: Selectivity Index (Klebsiella pneumoniae [18])
> 64 µg/mL: MIC (Pseudomonas aeruginosa [1]) | MIC (Escherichia coli [6]) | MIC (Pseudomonas aeruginosa [8]) | MIC (Pseudomonas aeruginosa [14]) | MIC (Pseudomonas aeruginosa [17]) | MIC (Escherichia coli [28]) | MIC (Pseudomonas aeruginosa [31]) | MIC (Pseudomonas aeruginosa [37]) | MIC (Pseudomonas aeruginosa [41])
2: Selectivity Index (Klebsiella pneumoniae [10]) | Selectivity Index (Escherichia coli [25]) | Selectivity Index (Escherichia coli [32])
32 µg/mL: MIC (Escherichia coli [5]) | MIC (Escherichia coli [23])
1 - 4: Selectivity Index (Pseudomonas aeruginosa [11]) | Selectivity Index (Pseudomonas aeruginosa [38]) | Selectivity Index (Pseudomonas aeruginosa [44])
8 µg/mL: MIC (Klebsiella pneumoniae [15]) | MIC (Klebsiella pneumoniae [26]) | MIC (Klebsiella pneumoniae [34]) | MIC (Klebsiella pneumoniae [39])
2 µg/mL: MIC (Klebsiella pneumoniae [27]) | MIC (Klebsiella pneumoniae [33])
4 µg/mL: MIC (Klebsiella pneumoniae [7])
1 - 2: Selectivity Index (Escherichia coli [22])
16 µg/mL: MIC (Klebsiella pneumoniae [3]) | MIC (Klebsiella pneumoniae [9]) | MIC (Pseudomonas aeruginosa [12]) | MIC (Klebsiella pneumoniae [40])
>4: Selectivity Index (Pseudomonas aeruginosa [19])
1: Selectivity Index (Klebsiella pneumoniae [2]) | Selectivity Index (Klebsiella pneumoniae [16]) | Selectivity Index (Pseudomonas aeruginosa [20]) | Selectivity Index (Escherichia coli [29]) | Selectivity Index (Escherichia coli [35])
8: Selectivity Index (Klebsiella pneumoniae [30])
64 µg/mL: MIC (Escherichia coli [4]) | MIC (Escherichia coli [13]) | MIC (Pseudomonas aeruginosa [21]) | MIC (Escherichia coli [24]) | MIC (Escherichia coli [36]) | MIC (Pseudomonas aeruginosa [42]) | MIC (Escherichia coli [43]) | MIC (Escherichia coli [45])

CC(C)C(O/N=C(\C(=O)NC1C(=O)N(S(=O)(=O)O)C12CCCC2)c1csc(N)n1)c1cc(=O)c(O)cn1O (stereo not given)
32 µg/mL: MIC (Pseudomonas aeruginosa [17])
8 µg/mL: MIC (Pseudomonas aeruginosa [8]) | MIC (Klebsiella pneumoniae [15])
4 µg/mL: MIC (Klebsiella pneumoniae [3]) | MIC (Escherichia coli [4]) | MIC (Klebsiella pneumoniae [26]) | MIC (Klebsiella pneumoniae [40])
0.5 µg/mL: MIC (Escherichia coli [5]) | MIC (Escherichia coli [23]) | MIC (Escherichia coli [24]) | MIC (Escherichia coli [28])
8: Selectivity Index (Klebsiella pneumoniae [18])
2 µg/mL: MIC (Klebsiella pneumoniae [39]) | MIC (Escherichia coli [43])
16 µg/mL: MIC (Pseudomonas aeruginosa [1]) | MIC (Pseudomonas aeruginosa [12]) | MIC (Pseudomonas aeruginosa [14]) | MIC (Pseudomonas aeruginosa [21]) | MIC (Pseudomonas aeruginosa [31]) | MIC (Pseudomonas aeruginosa [37]) | MIC (Pseudomonas aeruginosa [41]) | MIC (Pseudomonas aeruginosa [42])
1 µg/mL: MIC (Klebsiella pneumoniae [7]) | MIC (Klebsiella pneumoniae [9]) | MIC (Escherichia coli [13]) | MIC (Klebsiella pneumoniae [27]) | MIC (Klebsiella pneumoniae [33]) | MIC (Klebsiella pneumoniae [34]) | MIC (Escherichia coli [36]) | MIC (Escherichia coli [45])
1: Selectivity Index (Pseudomonas aeruginosa [19]) | Selectivity Index (Pseudomonas aeruginosa [20]) | Selectivity Index (Pseudomonas aeruginosa [38])
0.25 µg/mL: MIC (Escherichia coli [6])
4: Selectivity Index (Klebsiella pneumoniae [2]) | Selectivity Index (Klebsiella pneumoniae [10]) | Selectivity Index (Escherichia coli [29]) | Selectivity Index (Klebsiella pneumoniae [30]) | Selectivity Index (Escherichia coli [35])
2: Selectivity Index (Pseudomonas aeruginosa [11]) | Selectivity Index (Klebsiella pneumoniae [16]) | Selectivity Index (Escherichia coli [22]) | Selectivity Index (Escherichia coli [25]) | Selectivity Index (Escherichia coli [32]) | Selectivity Index (Pseudomonas aeruginosa [44])
